Results on 48 compounds are retold here after ChEMBL document CHEMBL1127785, “[[omega-(Heterocyclylamino)alkoxy]benzyl]-2,4-thiazolidinediones as potent antihyperglycemic agents” (1994).

Active and inactive are the calls of the source. The calls are words filed in the database; no cut-off is given here.

Assay [1] concerns Mus musculus. Description: Percent reduction in area under glucose tolerance curve (AUC) was determined at 300 umol/kg dose of diet in mice; IA = No significant activity. It is filed as functional, organism-based. In a few lines:
(§1)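 C57 Bl/6 ob/ob mice, 9–10 weeks old at purchase, 6–8 per group, kept at 26 ± 2 °C on a 12 h light/dark cycle. Compound was mixed into powdered diet, given fresh daily for 8 days. Mice were then fasted 5 h and given oral glucose 3 g/kg. Tail blood glucose was measured at 0, 45, 90 and 135 min by hexokinase/G6PDH. Read-out is % AUC reduction vs controls (trapezoid rule), Student's t-test.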

Assay [2] relates to Mus musculus. Description: Percent reduction in area under glucose tolerance curve (AUC) was determined at 30 umol/kg dose of diet in mice. The format is functional. In a few lines: as §1
Assay [3] has as its system Mus musculus. Description: Percent reduction in area under glucose tolerance curve at 300 uM/kg dose in diet of mice. It is filed as functional. An outline of the steps: as §1
Assay [4] has as its system Mus musculus. Description: Percent reduction in area under glucose tolerance curve (AUC) was determined at 10 umol/kg dose of diet in mice; IA = No significant activity. The format is functional, organism-based. In a few lines: as §1
The subject of assay [5] is Mus musculus. Description: Percent reduction in area under glucose tolerance curve at 100 uM/kg dose in diet of mice. The format is functional. An outline of the steps: as §1
Assay [6] deals with Mus musculus. Description: Percent reduction in area under glucose tolerance curve (AUC) was determined at 1000 umol/kg dose of diet in mice. The format is functional. In a few lines: as §1
For assay [7], the system named is Mus musculus. Description: Percent reduction in area under glucose tolerance curve (AUC) was determined at 30 umol/kg dose of diet in mice; IA = No significant activity. It is filed as functional, organism-based. In a few lines:
as §1

Assay [8] concerns Mus musculus. Description: Percent reduction in area under glucose tolerance curve (AUC) was determined at 100 umol/kg dose of diet in mice; IA = No significant activity. The format is functional, organism-based. In a few lines:
as §1

Assay [9] concerns Mus musculus. Description: Percent reduction in area under glucose tolerance curve (AUC) was determined at 3 umol/kg dose of diet in mice. The format is functional. An outline of the steps: as §1
Assay [10] relates to Mus musculus. Description: Percent reduction in area under glucose tolerance curve (AUC) was determined at 10 umol/kg dose of diet in mice. The format is functional. An outline of the steps: as §1
The subject of assay [11] is Mus musculus. Description: Percent reduction in area under glucose tolerance curve (AUC) was determined at 3 umol/kg dose of diet in mice; IA = No significant activity. The format is functional, organism-based. An outline of the steps:
as §1

Assay [12] deals with Mus musculus. Description: Percent reduction in area under glucose tolerance curve (AUC) was determined at 3000 umol/kg dose of diet in mice. It is filed as functional. An outline of the steps:
as §1

In the case of `O=C(NCCOc1ccc(CC2SC(=O)NC2=O)cc1)Nc1ccc(Cl)c(Cl)c1` (centres undefined), in assay [1], the Reduction entry is “Not significant”.

`COc1ccc(NC(=O)NCCOc2ccc(CC3SC(=O)NC3=O)cc2)cc1` (centres undefined): the Reduction entry in assay [1] is “Not significant”.

For `CN(CCOc1ccc(CC2SC(=O)NC2=O)cc1)c1ncccc1Cl` (centres undefined), the Reduction in assay [2] is 15%; in [3], 40%.

`Cc1sc(N(C)CCOc2ccc(CC3SC(=O)NC3=O)cc2)nc1-c1ccccc1` (centres undefined): the results for the Reduction in assay [2], in assay [4] and in assay [5] were 20%, “Not significant” and 37%, respectively.

For `O=C1NC(=O)C(Cc2ccc(OCCNC(=S)Nc3ccccc3)cc2)S1` (centres undefined), the values for the Reduction in [6], in assay [7] and in [5] were 43%, “Not significant” and 10%, respectively.

Regarding `CN(CC(O)COc1ccc(CC2SC(=O)NC2=O)cc1)c1nc2ccccc2o1` (centres undefined), the Reduction result in assay [8] was “Not significant”.

In assay [3], `CN(CCOc1ccc(CC2SC(=O)NC2=O)cc1)C(=O)Nc1ccccc1` (centres undefined) displayed a Reduction of 27%.

As to `Cc1nc(N(C)CCOc2ccc(CC3SC(=O)NC3=O)cc2)sc1C` (centres undefined), the Reduction was 47% in assay [2] and “Not significant” in assay [4].

For `CN(CCOc1ccc(CC2OC(=O)NC2=O)cc1)c1nc2ccccc2o1` (centres undefined), the Reduction was 52% in [6], “Not significant” in assay [7], 41% in assay [3] and 23% in assay [5].

For `COc1cccc(N(C)CCOc2ccc(CC3SC(=O)NC3=O)cc2)n1` (centres undefined), the figures for the Reduction result in assay [7] and in assay [3] were “Not significant” and 35%, respectively.

As to `CN(CCCCOc1ccc(CC2SC(=O)NC2=O)cc1)c1nc2ccccc2o1` (centres undefined), the Reduction entry in assay [7] was “Not significant”; in [3], 25%.

For the compound `CN(CCOc1ccc(CC2CC(=O)NC2=O)cc1)c1nc2ccccc2o1` (centres undefined), the Reduction result in [1] was “Not significant”.

As for `Cc1csc(N(C)CCOc2ccc(CC3SC(=O)NC3=O)cc2)n1` (centres undefined), the Reduction stood at 14% in assay [9], 53% in assay [2] and 28% in assay [10].

With `CN(CCOc1ccc(CC2SC(=O)NC2=O)cc1)c1ccc([N+](=O)[O-])cn1` (centres undefined), the Reduction entry in assay [7] is “Not significant”.

Regarding `CN(CCOc1ccc(CC2[Se]C(=O)NC2=O)cc1)c1nc2ccccc2o1` (centres undefined), the results for the Reduction result in assay [4] and in assay [5] were “Not significant” and 45%, respectively.

In the case of `Cc1ccc(N(C)CCOc2ccc(CC3SC(=O)NC3=O)cc2)nc1` (centres undefined), the Reduction in assay [2] is reported as 18%; in assay [3] it was 35%; in assay [5], 19%.

In the case of `Cc1ccnc(N(C)CCOc2ccc(CC3SC(=O)NC3=O)cc2)c1` (centres undefined), the figures for the Reduction entry in [11], in [2] and in assay [3] were “Not significant”, 34% and 41%, respectively.

For the compound `CN(CCOc1ccc(CC2SC(=O)NC2=O)cc1)c1ccc(Cl)cn1` (centres undefined), the values for the Reduction entry in assay [7] and in assay [3] were “Not significant” and 44%, respectively.

In assay [5], `CC(C)N(CCOc1ccc(CC2SC(=O)NC2=O)cc1)c1nc2ccccc2o1` (centres undefined) gave a Reduction of 20%.

With `Cc1nc(N(C)CCOc2ccc(CC3SC(=O)NC3=O)cc2)oc1C` (centres undefined), the Reduction result is “Not significant” in assay [11], 33% in assay [2] and 16% in assay [10].

As for `CCc1ccc(CCOc2ccc(CC3SC(=O)NC3=O)cc2)nc1` (centres undefined) [PIOGLITAZONE], in [8], the Reduction entry is “inactive”. In addition, the Reduction was 62% in assay [6], 35% in [3] and 63% in [12].

For `O=C1NC(=O)C(Cc2ccc(OCCN(Cc3ccccc3)c3nc4ccccc4s3)cc2)S1` (centres undefined), the Reduction entry in assay [8] was “Not significant”; in assay [3], 56%.

For `CC(=O)N(CCOc1ccc(CC2SC(=O)NC2=O)cc1)c1ncccn1` (centres undefined), the Reduction in assay [2] came to 19%.

With `CN(CCOc1ccc(/C=C2\SC(=O)NC2=O)cc1)c1nc2ccccc2o1`, in assay [3], the Reduction was determined as 30%.

As to `CN(CCSc1ccc(CC2SC(=O)NC2=O)cc1)c1nc2ccccc2o1` (centres undefined), the Reduction in [5] is 20%.

Regarding `O=C(NCCOc1ccc(CC2SC(=O)NC2=O)cc1)Nc1ccc(Cl)cc1` (centres undefined), the Reduction result in [1] is “Not significant”.

`O=C1NC(=O)C(Cc2ccc(OCCNc3ncccn3)cc2)S1` (centres undefined) yielded a Reduction in assay [2] of 15%.

Consider `CN(CCCOc1ccc(CC2SC(=O)NC2=O)cc1)c1nc2ccccc2o1` (centres undefined), for which the Reduction result in [8] is “inactive”. In assay [3], this compound registered a Reduction of 32%.

Regarding `O=C1NC(=O)C(Cc2ccc(OCCNc3nc4ccccc4o3)cc2)S1` (centres undefined), the Reduction entry was “Not significant” in [7] and 44% in [5].

With `CN(CCOc1ccc(CC2SC(=O)NC2=O)cc1)c1nccc(-c2ccccc2)n1` (centres undefined), in assay [4], the Reduction result is “Not significant”.

For `CN(CCOc1ccc(CCC2SC(=O)NC2=O)cc1)c1nc2ccccc2o1` (centres undefined), the Reduction entry in assay [8] is “Not significant”.

Take `CN(CCOc1ccc(CC2SC(=O)NC2=O)cc1)c1ccc(N)cn1` (centres undefined): the Reduction result in assay [7] was “Not significant”.

As for `CN1C(=O)SC(Cc2ccc(OCCN(C)c3nc4ccccc4o3)cc2)C1=O` (centres undefined), the Reduction result in assay [8] was “Not significant”; in assay [6] it was 42%.

With `CC(COc1ccc(CC2SC(=O)NC2=O)cc1)N(C)c1nc2ccccc2o1` (centres undefined), the Reduction entry is “Not significant” in [8] and 38% in assay [3].

With `CN(CCOc1ccc(CC2SC(=O)NC2=O)cc1)/C(=N/c1ccccc1)NC#N` (centres undefined), the Reduction result in assay [1] was “Not significant”.

Consider `CN(CCOc1ccc(CC2SC(=O)NC2=O)cc1)c1ccncc1` (centres undefined), for which the Reduction result in [4] is “Not significant”.

For `CN(CCOc1ccc(CC2SC(=O)NC2=O)cc1)c1nccs1` (centres undefined), the results for the Reduction result in assay [4] and in assay [5] were “Not significant” and 58%, respectively.

With `Cc1cccc(N(C)CCOc2ccc(CC3SC(=O)NC3=O)cc2)n1` (centres undefined), the Reduction result is “Not significant” in [7] and 33% in assay [3].

On to `CN(CCOc1ccc(CC2SC(=O)NC2=O)cc1)c1nc(-c2ccccc2)cs1` (centres undefined), for which the values for the Reduction entry in assay [7] and in assay [5] were “Not significant” and 34%, respectively.

With `CN(CCOc1ccc(CC2SC(=O)NC2=O)cc1)c1nc2ccccc2s1` (centres undefined), the Reduction result in assay [11] was “Not significant”; in [3], 66%; in assay [10] it was 36%; in assay [5] it was 51%.

As for `CN(CCOc1ccc(CC2SC(=O)NC2=O)cc1)C(=O)NCc1ccccc1` (centres undefined), the Reduction result in assay [7] is “Not significant”; in assay [3], 41%.

For `O=C(NCCOc1ccc(CC2SC(=O)NC2=O)cc1)Nc1ccccc1` (centres undefined), the Reduction was found to be 58% in assay [6] and 21% in assay [5].

Regarding `CC(CN(C)c1nc2ccccc2o1)Oc1ccc(CC2SC(=O)NC2=O)cc1` (centres undefined), in assay [1], the Reduction result is “Not significant”.

On to `CN(CCOc1ccc(/C=C2\SC(=O)NC2=O)cc1)c1ccccn1`, for which the Reduction result in assay [7] is “inactive”. The compound further showed a Reduction in assay [3] of 47%.

Regarding `CN(CCOc1ccc(CC2SC(=O)NC2=O)cc1)c1cnccn1` (centres undefined), the Reduction entry in [4] is “Not significant”; in assay [5], 46%.

In the case of `CC1(COc2ccc(CC3SC(=O)NC3=O)cc2)CCCCC1` (centres undefined) [CIGLITAZONE], the Reduction result in [1] was “inactive”. In assay [12], this compound had a Reduction of 41%.

Regarding `CN(CCOc1ccc(CC2SC(=O)NC2=O)cc1)c1ncc(-c2ccccc2)o1` (centres undefined), the figures for the Reduction in [2] and in assay [10] were 22% and 20%, respectively.

As for `CN(CC(Oc1ccc(CC2SC(=O)NC2=O)cc1)c1ccccc1)c1nc2ccccc2o1` (centres undefined), the Reduction result in [7] is “Not significant”.
